Laboratory results reported in ChEMBL document CHEMBL1129433, “On the bioisosteric potential of diazines: diazine analogues of the combined thromboxane A2 receptor antagonist and synthetase inhibitor Ridogrel” (J Med Chem, 1996).

What was measured:
[1] = species: Homo sapiens; assay: In vitro inhibition of collagen-induced platelet aggregation in human platelet-rich plasma (PRP) at 273 uM; assay type: functional
[2] = species: Homo sapiens; assay: Inhibition of collagen-induced platelet aggregation in human platelet rich plasma; assay type: functional
Procedure, shortened: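 PRP and PPP were prepared from human blood by centrifugation at 1000 rpm and 4000 rpm respectively, each for 10 min at 10 °C. PRP was adjusted to […]. Collagen was 0.53 µg/mL final. Optical density of stirred PRP was recorded for 4 min, at least in duplicate. PRP and PPP set 0% and 100% light transmission. EC50 was taken from the concentration–inhibition curve.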

[3] = target: T1, Thromboxane A2 receptor (Homo sapiens, UniProt P21731); assay: TXA2 receptor antagonism, measured by the displacement of [3H]SQ29,548 from the PGH-2/TXA-2 receptor on human platelets; assay type: functional
T1 sequence (P21731 whole entry): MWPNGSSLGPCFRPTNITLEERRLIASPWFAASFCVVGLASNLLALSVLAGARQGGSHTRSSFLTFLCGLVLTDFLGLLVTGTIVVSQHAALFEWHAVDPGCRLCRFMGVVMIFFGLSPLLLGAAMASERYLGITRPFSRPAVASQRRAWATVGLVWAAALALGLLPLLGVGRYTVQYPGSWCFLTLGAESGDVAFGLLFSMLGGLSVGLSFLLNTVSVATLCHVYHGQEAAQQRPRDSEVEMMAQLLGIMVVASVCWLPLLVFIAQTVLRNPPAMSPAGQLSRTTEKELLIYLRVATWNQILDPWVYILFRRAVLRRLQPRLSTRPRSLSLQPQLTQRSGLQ
Procedure, shortened: (§1)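 Human gel-filtered platelets were used. Nonspecific binding was defined with U 46,619 at 30 µM final in place of the test compound. IC50 is the concentration giving 50% displacement of [³H]SQ 29,548.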

[4] = target: T2, Thromboxane-A synthase (Homo sapiens, UniProt P24557); assay: TXA2 synthetase inhibition measured by the inhibition of TXB2 formation by human gel-filtered platelets incubated with [14C]arachidonic acid
T2 sequence (P24557 whole entry): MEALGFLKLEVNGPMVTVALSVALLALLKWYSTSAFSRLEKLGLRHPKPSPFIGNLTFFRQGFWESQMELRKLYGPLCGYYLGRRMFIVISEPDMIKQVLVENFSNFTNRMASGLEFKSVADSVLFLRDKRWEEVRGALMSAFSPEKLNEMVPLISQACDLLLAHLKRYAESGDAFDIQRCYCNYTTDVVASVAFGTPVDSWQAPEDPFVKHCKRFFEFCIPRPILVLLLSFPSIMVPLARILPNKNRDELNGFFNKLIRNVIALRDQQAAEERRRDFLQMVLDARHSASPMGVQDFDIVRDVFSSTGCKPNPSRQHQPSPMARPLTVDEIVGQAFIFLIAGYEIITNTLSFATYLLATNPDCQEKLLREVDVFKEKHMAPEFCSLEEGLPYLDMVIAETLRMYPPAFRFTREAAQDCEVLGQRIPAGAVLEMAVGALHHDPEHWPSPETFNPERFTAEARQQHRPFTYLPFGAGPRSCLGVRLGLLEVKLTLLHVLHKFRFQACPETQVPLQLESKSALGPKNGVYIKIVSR

[5] = species: Homo sapiens; assay: In vitro inhibition of collagen-induced platelet aggregation in human platelet-rich plasma (PRP) at 291 uM; assay type: functional
[6] = species: Homo sapiens; assay: In vitro inhibition of collagen-induced platelet aggregation in human platelet-rich plasma (PRP) at 278uM; assay type: functional
[7] = target: T1, Thromboxane A2 receptor; assay: TXA2 receptor antagonism, measured by the displacement of [3H]SQ-29548 from the PGH-2/TXA-2 receptor on human platelets; assay type: functional; procedure, shortened: as §1

Row | EC50 [2] | IC50 [3] | IC50 [4] | Compound | further results
1 | 200 µM | – | – | O=C(O)CCCCCO/N=C(/c1cncnc1)c1cccc(C(F)(F)F)c1 | –
2 | 190 µM | 11 µM | 0.006 µM | O=C(O)CCCCO/N=C(\c1cccc(C(F)(F)F)c1)c1cnccn1 | –
3 | 245 µM | – | – | O=C(O)CCCO/N=C(\c1ccccc1)c1ccnnc1 | –
4 | 184 µM | – | – | O=C(O)CCCCCO/N=C(/c1cccc(C(F)(F)F)c1)c1ccncn1 | –
5 | – | – | > 10 µM | O=C(O)CCCCO/N=C(/c1ccccc1)c1ncccn1 | inhibition at 273 µM [1]: 0%
6 | 65 µM | 1.5 µM | 2.9 µM | O=C(O)CCCCO/N=C(/c1cccc(C(F)(F)F)c1)c1cnccn1 | –
7 | 236 µM | 25 µM | > 10 µM | O=C(O)CCCCCO/N=C(/c1ccccc1)c1ccncn1 | –
8 | 251 µM | – | – | O=C(O)CCCCCO/N=C(\c1cccc(C(F)(F)F)c1)c1cnccn1 | –
9 | 272 µM | 99 µM | > 10 µM | O=C(O)CCCCO/N=C(\c1cccc(C(F)(F)F)c1)c1ncccn1 | –
10 | 203 µM | – | – | O=C(O)CCCCCO/N=C(\c1ccccc1)c1cccnn1 | –
11 | 217 µM | 71 µM | > 100 µM | O=C(O)CCCCO/N=C(/c1ccccc1)c1cccnn1 | –
12 | 71 µM | 2.5 µM | > 100 µM | O=C(O)CCCCO/N=C(/c1cccc(C(F)(F)F)c1)c1ccncn1 | –
13 | 12 µM | 0.36 µM | 6.1 µM | O=C(O)CCCCO/N=C(\c1cncnc1)c1cccc(C(F)(F)F)c1 | –
14 | 186 µM | 29 µM | 0.693 µM | O=C(O)CCCCCO/N=C(/c1ccnnc1)c1cccc(C(F)(F)F)c1 | –
15 | – | 21 µM | > 10 µM | O=C(O)CCCCCO/N=C(\c1ccnnc1)c1cccc(C(F)(F)F)c1 | inhibition at 291 µM [5]: 26%
16 | 131 µM | – | – | O=C(O)CCCCCO/N=C(\c1ccccc1)c1cnccn1 | –
17 | 112 µM | 5 µM | > 10 µM | O=C(O)CCCCCO/N=C(\c1ccccc1)c1ccncn1 | –

Row | EC50 [2] | IC50 [3] | IC50 [4] | Compound | further results
18 | 32 µM | 1.5 µM | 0.039 µM | O=C(O)CCCCO/N=C(/c1cncnc1)c1cccc(C(F)(F)F)c1 | –
19 | 94 µM | 24 µM | 0.62 µM | O=C(O)CCCCO/N=C(/c1ccccc1)c1cnccn1 | –
20 | 59 µM | 7.1 µM | 3.8 µM | O=C(O)CCCCCO/N=C(\c1ccccc1)c1ccnnc1 | –
21 | 52 µM | 6 µM | 0.016 µM | O=C(O)CCCCO/N=C(/c1ccnnc1)c1cccc(C(F)(F)F)c1 | –
22 | 78 µM | 10 µM | > 100 µM | O=C(O)CCCCO/N=C(\c1cccc(C(F)(F)F)c1)c1cccnn1 | –
23 | 91 µM | 47 µM | 0.079 µM | O=C(O)CCCCO/N=C(\c1ccccc1)c1cnccn1 | –
24 | 25 µM | 1.1 µM | > 10 µM | O=C(O)CCCCCO/N=C(\c1cccc(C(F)(F)F)c1)c1ccncn1 | –
25 | – | 20 µM | 0.075 µM | O=C(O)CCCCO/N=C(\c1ccccc1)c1cncnc1 | inhibition at 278 µM [6]: 40%
26 | 216 µM | – | – | O=C(O)CCCCCO/N=C(/c1ccccc1)c1cnccn1 | –
27 | 291 µM | – | – | O=C(O)CCCCCO/N=C(\c1cncnc1)c1cccc(C(F)(F)F)c1 | –
28 | 214 µM | 52 µM | > 10 µM | O=C(O)CCCCO/N=C(/c1cccc(C(F)(F)F)c1)c1ncccn1 | –
29 | 127 µM | 8.8 µM | > 10 µM | O=C(O)CCCCCO/N=C(/c1ccccc1)c1cncnc1 | –
30 | 274 µM | 30 µM | > 100 µM | O=C(O)CCCCO/N=C(\c1ccccc1)c1ccncn1 | –
31 | 191 µM | 7.2 µM | 0.573 µM | O=C(O)CCCCO/N=C(/c1ccccc1)c1cncnc1 | –
32 | 291 µM | – | – | O=C(O)CCCCCO/N=C(\c1cccc(C(F)(F)F)c1)c1ncccn1 | –
33 | 227 µM | 33 µM | 0.26 µM | O=C(O)CCCCO/N=C(\c1ccccc1)c1ccnnc1 | –

Second part, the molecule before the results:

Row | Compound | EC50 [2] | IC50 [3] | IC50 [4] | further results
34 | O=C(O)CCCO/N=C(/c1ccccc1)c1cncnc1 | – | – | – | inhibition at 273 µM [1]: 17%
35 | O=C(O)CCCO/N=C(/c1ccccc1)c1cnccn1 | – | – | – | inhibition at 273 µM [1]: 19%
36 | O=C(O)CCCCCO/N=C(\c1ccccc1)c1ncccn1 | – | – | – | inhibition at 273 µM [1]: 0%
37 | O=C(O)CCCO/N=C(\c1ccccc1)c1cnccn1 | – | – | – | inhibition at 273 µM [1]: 47%
38 | O=C(O)CCCCCO/N=C(/c1ccccc1)c1cccnn1 | 204 µM | – | – | –
39 | O=C(O)CCCCCO/N=C(/c1cccc(C(F)(F)F)c1)c1cnccn1 | – | – | – | inhibition at 291 µM [5]: 47%
40 | O=C(O)CCCCO/N=C(/c1ccccc1)c1ccncn1 | 255 µM | 25 µM | > 100 µM | –
41 | O=C(O)CCCCO/N=C(/c1ccccc1)c1ccnnc1 | 163 µM | 13 µM | 8.8 µM | –
42 | O=C(O)CCCCCO/N=C(/c1ccccc1)c1ncccn1 | – | – | – | inhibition at 273 µM [1]: 0%
43 | O=C(O)CCCCCO/N=C(/c1ccccc1)c1ccnnc1 | 81 µM | 7.7 µM | > 10 µM | –
44 | O=C(O)CCCO/N=C(/c1ccccc1)c1ccncn1 | – | – | – | inhibition at 273 µM [1]: 38%
45 | O=C(O)CCCO/N=C(\c1ccccc1)c1cccnn1 | – | – | – | inhibition at 273 µM [1]: 4%
46 | O=C(O)CCCCCO/N=C(\c1cccc(C(F)(F)F)c1)c1cccnn1 | 241 µM | – | – | –
47 | O=C(O)CCCCO/N=C(\c1ccccc1)c1ncccn1 | – | – | > 100 µM | inhibition at 273 µM [1]: 0%
48 | O=C(O)CCCO/N=C(\c1ccccc1)c1ccncn1 | – | – | – | inhibition at 273 µM [1]: 34%
49 | O=C(O)CCCCO/N=C(\c1ccccc1)c1cccnn1 | – | – | > 100 µM | inhibition at 278 µM [6]: 47%; IC50 [7]: 104 µM
50 | O=C(O)CCCO/N=C(/c1ccccc1)c1ncccn1 | – | – | – | inhibition at 273 µM [1]: 0%
51 | O=C(O)CCCO/N=C(\c1ccccc1)c1cncnc1 | – | – | – | inhibition at 273 µM [1]: 46%
52 | O=C(O)CCCCO/N=C(\c1ccnnc1)c1cccc(C(F)(F)F)c1 | 30 µM | 1.8 µM | 6.63 µM | –
53 | O=C(O)CCCCO/N=C(\c1cccc(C(F)(F)F)c1)c1ccncn1 | 19 µM | 1.4 µM | > 10 µM | –
54 | O=C(O)CCCO/N=C(/c1ccccc1)c1cccnn1 | – | – | – | inhibition at 273 µM [1]: 2%
55 | O=C(O)CCCCO/N=C(/c1cccnc1)c1cccc(C(F)(F)F)c1 [RIDOGREL] | 41 µM | – | 0.007 µM | –
56 | O=C(O)CCCO/N=C(/c1ccccc1)c1ccnnc1 | – | – | – | inhibition at 273 µM [1]: 21%
57 | O=C(O)CCCO/N=C(\c1ccccc1)c1ncccn1 | – | – | – | inhibition at 273 µM [1]: 0%
